ARFGAP1 inh: rat ARFGAP1 inhibition. Q62848. Arfgap1-stimulated ARF1 GTP hydrolysis, GDP FP detection. inhibition, % at 16.5 µM. 360,000 tested, 0.26% active. AID 651572;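 active means inhibition above a per-plate limit, mean inhibition of low control wells plus 3 SD, cut at about 25% in these data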;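 further: 0% = DMSO wells with enzyme and 100% = wells lacking Arfgap1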
Target sequence (Q62848 1-136 limits assumed): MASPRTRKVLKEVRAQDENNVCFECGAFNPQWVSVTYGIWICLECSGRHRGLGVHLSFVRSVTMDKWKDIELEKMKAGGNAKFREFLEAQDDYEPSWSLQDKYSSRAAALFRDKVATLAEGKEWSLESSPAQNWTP
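Material: rat Arfgap1 catalytic domain, aa 1-136; also added: human ARF1(Δ1-17)-GTP substrate; compound dosing: one concentration, 16.5 µM, DMSO 1.26%; incubation: GTP hydrolysis reaction 2 h at 25 °C; measured by: Tracer-displacement fluorescence polarization with EDTA stop, 620/688 nm; evaluation: % inhibition from polarization; repeats: one replicate per compound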
SKKanGAS inh: blocks kanamycin growth of S. pyogenes SKKanGAS strain; BacTiter-Glo, 6 h; inhibition, % at 7.5 µM; 300,000 tested, 1.3% active;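 active means mean replicate score, as percent of positive control median, at least 50; inconclusive means mean below 50 but one replicate at or above 50; inactive means mean and every replicate below 50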;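 further: strain carries kanamycin resistance gene driven by streptokinase promoter and grows in 40 µg/ml kanamycin; loss of luminescence reflects streptokinase promoter inhibition or plain growth inhibition; 0% = median of DMSO wells and 100% = positive control at its reference dose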
sPLA2-III inh: Inhibits HGIII-sPLA2 liposome hydrolysis, primary screen. Q9NZ20. QFRET BODIPY PC-A2 liposome hydrolysis, fluorescence. inhibition, % at 12.2 µM. 370,000 tested, 0.56% active. AID 743126;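 active means inhibition above mean plus 3 SD of compounds lying within the high and low control bounds, cut at about 19% in these data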;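 further: 0% = median of test compound wells and 100% = no enzyme DMSO wells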
Target sequence (Q9NZ20 whole entry, looked up): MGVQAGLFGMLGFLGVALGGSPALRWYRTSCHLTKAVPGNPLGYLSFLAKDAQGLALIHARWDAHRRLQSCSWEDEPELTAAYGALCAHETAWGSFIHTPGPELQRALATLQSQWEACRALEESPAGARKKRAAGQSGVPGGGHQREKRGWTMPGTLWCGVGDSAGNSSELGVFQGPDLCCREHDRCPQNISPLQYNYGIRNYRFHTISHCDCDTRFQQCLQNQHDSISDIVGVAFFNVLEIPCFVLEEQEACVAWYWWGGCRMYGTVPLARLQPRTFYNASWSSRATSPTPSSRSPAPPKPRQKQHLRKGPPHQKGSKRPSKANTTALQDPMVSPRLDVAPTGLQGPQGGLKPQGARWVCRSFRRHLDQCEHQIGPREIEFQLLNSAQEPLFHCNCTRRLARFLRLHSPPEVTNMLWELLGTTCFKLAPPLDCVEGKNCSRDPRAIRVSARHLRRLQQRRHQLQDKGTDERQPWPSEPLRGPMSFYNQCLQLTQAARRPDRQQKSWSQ
ASAP1 inh: inhibitors of human ASAP1 ArfGAP activity. ASAP1-stimulated ARF1 GTP hydrolysis, GDP FP detection. inhibition, % at 16.5 µM. 360,000 tested, 0.19% active; in the data active means inhibition above about 25%;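 further: 0% = vehicle with enzyme and substrate and 100% = no enzyme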
Calb FLC: affects C. albicans growth with fluconazole. AID 1979. growth inhibition, % (no concentration beside the values). 300,000 tested, 0.57% active. C. albicans CaCi-2 + fluconazole, Alamar Blue growth, 48 h;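 active means growth inhibition above about 58% in most replicates, limit read from the data, passing the limit was not always enough; inconclusive means exactly half the replicates above a set limit; inactive means most replicates below a set limit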;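 further: all wells also contain fluconazole at 8 µg/ml as a sub-toxic cotreatment; 0% = median of DMSO wells and 100% = median of geldanamycin control wells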
* marks the source's active call; other numbers are inactive results; u = inconclusive; x = no result shown. Rows were chosen to be rich in hits. Some 2.3% of all compounds tested hit in one or more screens of this group.

SMILES	ARFGAP1 inh	SKKanGAS inh	sPLA2-III inh	ASAP1 inh	Calb FLC
Cn1nc(-c2ccc(Cl)cc2)nc2c(=O)n(C)c(=O)nc1-2	x	84*	x	x	71
CC(C)c1ccc(OC(=O)c2ccc3c(=O)n4c(nc3c2)CCC4)cc1	-1	80*	-2	-3	0
Cc1ccc(OCC(=O)NNC(=S)NC(=O)c2cccs2)c(C)c1	-2	87*	-2	4	-27
CN(C(=O)CCN1CCCO1)C1CCCN(Cc2ccccc2F)C1 (stereo unspecified)	-1	0	4	-11	-17
CN1C2=N[C@@H](c3cccc(C(F)(F)F)c3)CC(=O)N2/C(=C\c2ccccc2)[C@H]1c1ccccc1	x	x	10	x	x
Oc1[nH]c2ccc(Br)cc2c1N=NC(=S)Nc1ccc(F)cc1	2	109*	14	-3	67
C/C(=C/CCC(C)C1CCC2(C)C3CCC4C(C)(C)C(=O)CCC4(C)C3=CCC12C)C(=O)O (stereo unspecified)	x	105*	x	x	-11
Cc1cc(N2C(=O)C(O)=C(C(=O)c3cc4ccccc4o3)C2c2ccc([N+](=O)[O-])cc2)no1 (stereo unspecified)	0	-6	-9	5	0
CCOC(=O)C1=C(O)c2ccccc2C(=O)/C1=C\c1ccc(CC)cc1	x	81*	x	x	56
O=C1c2ccccc2C(=O)c2c1cccc2N1CCCC1	-1	15	-10	0	80*
COc1ccc([N+](=O)[O-])cc1NC(=O)c1ccc(N2C(=O)CCC2=O)cc1	12	7	-2	-1	-2
CC(=O)c1ccc([C@H](O)[C@@H](C(=O)N(C)c2ccccc2)C2CC2)cc1	x	x	-2	x	x
O=C(Nc1nccs1)c1ccc(-c2ccc(F)c(Cl)c2)o1	6	75*	-12	12	19
COc1cc(/C=N/NC(=O)c2cccc([N+](=O)[O-])c2)cc(OC)c1O	15	-5	-1	1	u
O=C(CSc1nc2ccccc2s1)N/N=C/c1cc([N+](=O)[O-])ccc1O	-2	91*	0	5	7
O=C(Nc1ccc(C(O)(C(F)(F)F)C(F)(F)F)cc1)c1ccc(F)cc1Cl	x	x	-8	x	x
Cc1cccc(/C=C2\Sc3ccc(C(=O)N4CCC(C)CC4)cc3N(C)C2=O)c1	2	76*	-10	-1	3
CCOC(=O)N1CCN(C(=O)C[C@H]2C[C@@]3(C(=O)OC)C(=C[C@H](COCc4ccccc4)O[C@@H]3C)N(Cc3cccc4ccccc34)C2=O)CC1	x	x	-21	x	x
CCCCCCCCN1C(=O)[C@@H](CC(=O)NCC23CC4CC(CC(C4)C2)C3)C[C@@]2(C(=O)OC)C1=C[C@H](C(C)C)O[C@@H]2C1CC1	x	x	10	x	x
CCOC(=O)Cc1csc(NC(=O)CSc2nnc(-c3ccc(NS(=O)(=O)CC)cc3)o2)n1	-1	6	-19	17	85*
COc1ccccc1CC1(C)C(=O)Nc2ccc(S(=O)(=O)NC3CCCCC3)cc21 (stereo unspecified)	-2	x	-22	11	x
COCCNC[C@@]12CO[C@H](c3ccc(Cl)cc3)N1[C@@H](c1ccc(Cl)cc1)SC2	x	x	-10	x	x
Fc1ccc(-n2cc(-c3ccccc3)c3c(=S)nc[nH]c32)cc1	11	65*	-1	-2	61
COCc1ccc(O)c2ncccc12	5	61*	5	7	-1
CCCN(CCC)S(=O)(=O)c1ccc(C(=O)Nc2nnc(COC)o2)cc1	1	69*	1	-7	-11
SMILES	ARFGAP1 inh	SKKanGAS inh	sPLA2-III inh	ASAP1 inh	Calb FLC
CCCC1CCC2(CCC(=O)N2CCC#N)CC1 (stereo unspecified)	x	x	-2	x	x
CN1C(=O)c2cc(NC(=O)c3ccccc3)ccc2OC[C@H]2O[C@@H](CC(=O)NCC3CC3)CC[C@@H]21	x	x	-24	x	x
CC(C)C[C@H](NC1(C(=O)NCCc2c[nH]c3ccccc23)CCN(C)CC1)C(=O)NCCCc1ccccc1	x	x	-52	x	x
COc1cc2c(cc1O)CC[n+]1cc3c(OC)c(OC)ccc3cc1-2	11	0	11	2	99*
O=C(c1ccc2c(c1)OCO2)N1CCC2(CC1)Oc1ccc(F)cc1C(=O)C21CC(c2cccnc2)=NO1 (stereo unspecified)	-8	5	-11	-2	77*
CC(C)C1=CC2C3C(C(C(C)C)=CC(=O)[C@@]3(C)O)C1C(=O)C2(C)O (stereo partly specified)	12	x	-2	-7	x
Cc1cccc(/C=N/n2c(-c3ccccc3)n[nH]c2=S)c1O	15	8	3	-3	7
Cc1ccc(S(=O)(=O)Nc2nc3ccccc3nc2Nc2cccc(S(=O)(=O)N3CCCC3)c2)cc1	2	66*	-12	-4	0
Cc1nc(NS(=O)(=O)c2ccc(Cl)s2)c2c3c(sc2n1)CCCC3	-1	63*	-43	-9	-1
Cc1ccc(C)c(-c2nnc(NC(=O)COc3ccccc3)o2)c1	7	105*	7	-11	u
COC(=O)[C@]12C[C@H](CC(=O)NCCCCc3ccccc3)C(=O)N(Cc3ccc(Cl)cc3Cl)C1=C[C@H](C1CCCC1)O[C@@H]2C	x	x	1	x	x
COc1cc(C)ccc1OCCOc1cc(C)ccc1Cl	12	4	-2	-4	u
CC(CNC(=S)Nc1cc(F)cc(F)c1)CSc1ccc(Cl)cc1 (stereo unspecified)	8	55*	-2	-1	2
COc1ccccc1N1CCN(C(=O)c2c(C)cc(=O)oc2C)CC1	-11	-5	4	-6	x
Cc1cccc(NC(=O)NNC(=O)c2cc3ccccc3cc2O)c1C	-36	2	17	-2	65*
Cc1ccc(-c2cc(C(=O)NN=Cc3cc(Br)ccc3O)[nH]n2)cc1C	x	x	18	x	x
CCOc1ccccc1-c1ccc(C(=O)NCc2ccc(Cl)cc2)o1	11	x	-14	5	x
CCc1nc2ccccc2c(=O)n1NC(=O)c1c(O)c2cccc3c2n(c1=O)CCC3	4	46	4	-6	-4
c1ccc(CSC2=NNC(c3ccccn3)S2)cc1 (stereo unspecified)	7	83*	16	2	5
COc1cccc(OC(C)CCN2CCC(C(O)(c3ccccc3)c3ccccc3)CC2)c1 (stereo unspecified)	x	x	-17	x	x
CC1=C(C(=O)N(C(C)C)C(C)C)CC(CC(=O)NC(c2ccccc2)c2ccccc2)C(=O)N1CCC1=CCCCC1 (stereo unspecified)	6	x	-2	0	x
Cc1[nH]c2ccccc2c1Cc1n[nH]c(=S)o1	0	2	11	-7	-1
O=C(Nc1ccc(Br)c(C(F)(F)F)c1)c1ccccc1	10	21	-2	8	-6

Assay outcomes as filed in PubChem BioAssay.
